Test results as given in PubChem BioAssay AID1216 (Sanford-Burnham Center for Chemical Genomics, 2008).
Screen size: about 190,000 compounds; about 660 (0.35%) were called active. This is one part of a sample in which actives are shown more often than they occur. Unmarked numbers belong to inactive results.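 The calls were made as follows: active = activation factor of 2 or more at 20 µM; inactive = the rest.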

These compounds were tested against Mannose-6-phosphate isomerase (Homo sapiens) (UniProt P34949) (assay: human PMI activators, high substrate, primary screen, biochemical, fluorescence intensity, near-saturating mannose 6-phosphate (AID 1216)). Settings: coupled PMI enzyme assay, resazurin fluorescence, 20 min; at 20 µM; active compounds read high.
Chain of Mannose-6-phosphate isomerase (Homo sapiens) (P34949 whole entry, looked up): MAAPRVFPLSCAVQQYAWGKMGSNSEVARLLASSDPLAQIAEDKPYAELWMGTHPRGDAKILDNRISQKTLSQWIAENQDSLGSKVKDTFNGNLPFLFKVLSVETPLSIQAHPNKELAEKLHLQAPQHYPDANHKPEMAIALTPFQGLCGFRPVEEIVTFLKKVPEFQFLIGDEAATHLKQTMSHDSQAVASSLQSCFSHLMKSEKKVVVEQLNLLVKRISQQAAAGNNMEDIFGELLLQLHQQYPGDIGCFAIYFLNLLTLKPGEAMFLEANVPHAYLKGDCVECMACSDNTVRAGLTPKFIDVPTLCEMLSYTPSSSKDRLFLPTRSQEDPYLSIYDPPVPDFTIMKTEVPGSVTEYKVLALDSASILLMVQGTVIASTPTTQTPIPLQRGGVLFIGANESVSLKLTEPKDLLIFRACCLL
Summary of the method: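 Test system: human phosphomannose isomerase with PGI, G6PDH, diaphorase coupling enzymes; amount: 15 ng/mL PMI; incubation: enzyme reaction with compound 20 min at room temperature; technique: resorufin fluorescence (Ex 544/Em 590 nm) from resazurin via diaphorase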

| Compound | activation factor |
| --- | --- |
| O=C1N=c2ccccc2=C/C1=C\c1c(O)[nH]c(=S)[nH]c1=O | 2.1 (active) |
| O=C(CSC1c2ccccc2-c2ccccc21)N/N=C/c1ccccc1 | 0.9 |
| COc1ccccc1N=Nc1c(O)[nH]c(=S)[nH]c1=O | 0.9 |
| Cc1cccc(OP(=O)(Oc2cccc(C)c2)OC(c2ccccc2)C(F)(F)F)c1 (stereo not given) | 0.9 |
| Cc1ccc2c(c1)=C/C(=C\c1c(O)[nH]c(=O)[nH]c1=O)C(=O)N=2 | 0.5 |
